Measured values of several laboratories.
Each line is one published result; the experiments were not run side by side.
Target: Casein kinase I isoform delta (CSNK1D, Homo sapiens, UniProt P48730)

Structure (SMILES)	test	setting	measurement	result
Cc1ccc(C(=O)Nc2ccc(CN3CCN(C)CC3)c(C(F)(F)F)c2)cc1C#Cc1cnc2cccnn12	enzyme activity	23.5 nM	remaining activity	100%
COc1cc(Cl)c(C(=O)N[C@@H](CN[C@H]2CC[C@@H](N)CC2)Cc2ccc(C#N)cc2)cc1-c1ccc(CN[C@H](C)c2ccc(C)cc2)o1	enzyme activity, inhibitor	1 µM	remaining activity	89%
C[C@@]1(Cc2ccc(C#N)cc2)C(=O)N(c2cc(Cl)cc(Cl)c2)c2ncc(C(=O)NC3(c4nc(C5CCC5)no4)CC3)n21	cell-free assay, competition with immobilised ligand	1 µM	remaining binding	100%
CCCOc1ccc(OC)c(F)c1C(=O)c1ccc(C(=O)N[C@@H]2CNC[C@H]2NC(=O)c2ccc3[nH]ncc3c2)cc1	enzyme activity, inhibitor	10 µM	remaining activity	43%
N#CCCc1ccc2c(c1)-c1[nH]c3ccc([N+](=O)[O-])cc3c1CC(=O)N2	cell-free assay	0.5 µM	remaining signal	97.4%
COc1cc(/C=C/C(=O)CC(=O)/C=C/c2ccc(O)c(OC)c2)ccc1O	enzyme activity, inhibitor	1 µM	activity vs control	105%
O=C(CSc1nc2nccnc2c(=O)n1CCc1ccccc1)Nc1nccs1	enzyme activity, inhibitor	10 µM	inhibition	7%
CCCS(=O)(=O)Nc1ccc(F)c(C(=O)c2c[nH]c3ncc(-c4ccc(Cl)cc4)cc23)c1F	enzyme activity, inhibitor	1 µM	inhibition	< 10%
CN1CC(Oc2cnc(C#N)cc2-c2ccn3nc(NC(=O)C4CC4)cc3c2)C1	enzyme activity, inhibitor	1 µM	inhibition	-20%
Cc1nccc(COC(=O)N2C[C@@H]3[C@@H](CNC(=O)c4ccc5[nH]nnc5c4)[C@@H]3C2)n1	cell-free assay, competition with immobilised ligand	1 µM	remaining binding	97%
CS(=O)(=O)CCNCc1ccc(-c2ccc3ncnc(Nc4ccc(OCc5cccc(F)c5)c(Cl)c4)c3c2)o1	cell-free assay	0.5 µM	remaining signal	91.2%
CCN(CC)c1ccc(C2=NNC(=O)CC2C)cc1[N+](=O)[O-] (stereo not shown)	enzyme activity, inhibitor	10 µM	remaining activity	109%
CC(C)(C)c1nc(-c2cccc(NS(=O)(=O)c3c(F)cccc3F)c2F)c(-c2ccnc(N)n2)s1	enzyme activity, inhibitor, radiometric	1 µM	remaining activity	81%
O=C(NCc1ncc(C(F)(F)F)cc1Cl)c1ccc2c(c1)C1(CCS(=O)(=O)CC1)[C@@H](C1CC1)N2S(=O)(=O)c1ccc(F)cc1	cell-free assay, competition with immobilised ligand	1 µM	remaining binding	93%
FC(F)(F)Oc1cccc(-c2cnc3ccc(-c4ccncc4)nn23)c1	enzyme activity, inhibitor, radiometric	5 µM	activity vs control	97%
COc1cc(Nc2cnc(C#N)c(O[C@H](C)CN(C)C)n2)ncc1-c1cnn(C)c1	enzyme activity, inhibitor, radiometric	1 µM	remaining activity	76%
COc1cc2ncnc(Nc3ccc(F)c(Cl)c3)c2cc1OCCCN1CCOCC1	cell-free assay	0.5 µM	remaining signal	90.4%
CCCOc1ccc([C@H]2[C@H](C(=O)O)[C@@H](c3ccc4c(c3)OCO4)CN2CC(=O)Nc2c(CC)cccc2CC)cc1	cell-free assay, competition with immobilised ligand	1 µM	remaining binding	80%
O=C(Nc1cnn(-c2csc(C(=O)NC3COC3)c2)c1)Nc1c(F)cccc1Cl	enzyme activity, inhibitor	5 µM	remaining activity	117%
CC(=O)N1CCC(c2ccc(C(=O)NC3=NCCN3)cc2C(F)(F)F)CC1	cell-free assay, competition with immobilised ligand	1 µM	remaining binding	100%
Nc1ncnc2c1cnn2-c1ccccc1	cell-free assay	0.5 µM	remaining signal	79.5%
CS(=O)(=O)N1CCCC(NC(=O)[C@H](CCC2CCCCC2)NC(=O)c2ccc(CNC(=O)c3cnc4ccccn34)cc2)C1 (stereo partly shown)	cell-free assay, competition with immobilised ligand	0.1 µM	remaining binding	84%
COc1cc2ncnc(Nc3ccc(Oc4ccccc4)cc3C)c2cc1OC	enzyme activity, inhibitor	1 µM	inhibition	0%
CN(c1ccnc(CNc2nc(Nc3ccc4c(c3)CC(=O)N4)ncc2C(F)(F)F)n1)S(C)(=O)=O	cell-free assay, competition with immobilised ligand	1 µM	remaining binding	100%
CC(C)(O)[C@H]1CC[C@H](Nc2ccc3ncc(-c4cccc(C(F)(F)F)c4)n3n2)CC1	enzyme activity, inhibitor	1 µM	remaining activity	84.2%
